{"data": "Measured values pooled from the literature", "target": "Mitogen-activated protein kinase kinase kinase kinase 3 (MAP4K3, Homo sapiens, UniProt Q8IVH8)", "Sequence (Q8IVH8 1-894, as in one of the studies)": "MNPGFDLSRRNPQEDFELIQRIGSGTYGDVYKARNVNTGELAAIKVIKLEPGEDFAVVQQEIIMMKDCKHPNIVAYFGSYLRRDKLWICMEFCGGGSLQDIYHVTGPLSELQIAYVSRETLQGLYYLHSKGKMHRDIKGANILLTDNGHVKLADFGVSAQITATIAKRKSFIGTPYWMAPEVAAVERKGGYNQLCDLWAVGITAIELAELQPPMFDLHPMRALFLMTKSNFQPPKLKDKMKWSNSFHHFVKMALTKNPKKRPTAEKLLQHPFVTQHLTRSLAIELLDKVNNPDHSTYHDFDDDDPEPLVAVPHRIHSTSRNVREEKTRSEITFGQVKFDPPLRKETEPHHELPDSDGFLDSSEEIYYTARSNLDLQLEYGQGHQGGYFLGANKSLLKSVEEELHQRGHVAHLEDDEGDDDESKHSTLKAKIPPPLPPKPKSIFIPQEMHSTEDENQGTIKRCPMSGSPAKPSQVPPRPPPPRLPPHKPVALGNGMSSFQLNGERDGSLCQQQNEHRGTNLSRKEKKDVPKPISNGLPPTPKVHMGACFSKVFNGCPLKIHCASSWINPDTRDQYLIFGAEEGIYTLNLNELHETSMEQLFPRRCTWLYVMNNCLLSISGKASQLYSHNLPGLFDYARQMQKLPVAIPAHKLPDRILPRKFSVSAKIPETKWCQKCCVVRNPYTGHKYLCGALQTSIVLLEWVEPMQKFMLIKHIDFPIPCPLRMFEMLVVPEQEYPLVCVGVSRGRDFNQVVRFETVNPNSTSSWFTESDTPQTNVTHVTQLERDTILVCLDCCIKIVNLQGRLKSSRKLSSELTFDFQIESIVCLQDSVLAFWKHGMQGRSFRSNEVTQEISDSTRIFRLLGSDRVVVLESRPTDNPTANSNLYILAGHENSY", "note": "Each line is one published result; the experiments were not run side by side."}
{"Compound": "O=C(c1ccc(Nc2ncc(Cl)c(-c3cc4ccccc4s3)n2)cc1)N1CCC(N2CCCC2)CC1", "test": "binding, competition with immobilised ligand", "conditions": "1 µM", "remaining binding [%]": 40}
{"Compound": "CN([C@@H]1CCc2c(CC(=O)O)c3cc(S(C)(=O)=O)ccc3n2C1)S(=O)(=O)c1ccc(F)cc1", "test": "cell-free assay, competition with immobilised ligand", "conditions": "1 µM", "remaining binding [%]": 100}
{"Compound": "CN(C)c1nccc(-c2cnn3ncccc23)n1", "test": "binding", "conditions": "1 µM", "remaining binding [%]": 100}
{"Compound": "NS(=O)(=O)c1cc(NC(=O)Cc2ccccc2)ccc1Oc1cccc(Cl)c1", "test": "cell-free assay, competition with immobilised ligand", "conditions": "1 µM", "remaining binding [%]": 100}
{"Compound": "O=C(Nc1c[nH]nc1C(=O)NC1CCNCC1)c1cc(F)cc(F)c1", "test": "binding, competition with immobilised ligand", "conditions": "1 µM", "remaining binding [%]": 74}
{"Compound": "O=C(NCCCN1CCOCC1)c1ccc(Nc2ncc(Cl)c(-c3ccc(Cl)s3)n2)cc1", "test": "binding, competition with immobilised ligand", "conditions": "1 µM", "remaining binding [%]": 38}
{"Compound": "N[C@H]1CCN(c2nccc(-c3cnn4ncccc34)n2)C1", "test": "binding", "conditions": "1 µM", "remaining binding [%]": 100}
{"Compound": "CCN1CCN(Cc2ccc(C(=O)Nc3ccc(C)c(Oc4ccc5c(c4)CC(=O)N5)c3)cc2C(F)(F)F)CC1", "test": "binding, competition with immobilised ligand", "conditions": "1 µM", "remaining binding [%]": 76}
{"Compound": "Nc1cnc(N2CCc3cc(S(=O)(=O)Nc4c(F)cc(Cl)cc4F)cc(N4CCCC4=O)c32)nc1", "test": "cell-free assay, competition with immobilised ligand", "conditions": "1 µM", "remaining binding [%]": 93}
{"Compound": "Cc1cnn2ncc(-c3ccnc(N(C)C)n3)c2c1", "test": "binding", "conditions": "1 µM", "remaining binding [%]": 100}
{"Compound": "O=C(N1CCS(=O)(=O)CC1)N1C[C@H](c2ccc(OC(F)(F)F)cc2)C[C@H](c2nc(C3CC3)no2)C1", "test": "cell-free assay, competition with immobilised ligand", "conditions": "1 µM", "remaining binding [%]": 100}
{"Compound": "Cc1cnc(Nc2ccc(C(=O)N3CCC(N4CCCC4)CC3)cc2)nc1-c1cc2ccccc2s1", "test": "binding, competition with immobilised ligand", "conditions": "1 µM", "remaining binding [%]": 50}
{"Compound": "COc1ncc2cc3ccccc3nc2c1C#N", "test": "cell-free assay, competition with immobilised ligand", "conditions": "5 µM", "remaining binding [%]": 100}
{"Compound": "CC1=C(C#N)[C@@H](c2ccc3[nH]nc(C)c3c2)C(C#N)=C(c2ccc(Cl)cc2)N1", "test": "cell-free assay, competition with immobilised ligand", "conditions": "1 µM", "remaining binding [%]": 100}
{"Compound": "COc1ccnn2ncc(-c3ccnc(N(C)C)n3)c12", "test": "binding", "conditions": "1 µM", "remaining binding [%]": 100}
{"Compound": "Nc1ncc2c(n1)-c1c([nH]c3ccc(C#CC4CC4)cc13)CCCC2", "test": "binding, competition with immobilised ligand", "conditions": "1 µM", "remaining binding [%]": 87}
{"Compound": "CN(C)c1nccc(-c2cnc3ncccn23)n1", "test": "binding", "conditions": "1 µM", "remaining binding [%]": 100}
{"Compound": "COc1cnc(Nc2cccc(S(N)(=O)=O)c2)nc1N1CCN(c2ccccc2)CC1", "test": "binding, competition with immobilised ligand", "conditions": "1 µM", "remaining binding [%]": 98}
{"Compound": "Cc1c(C(=O)O)cc(-c2ccc(C3CCNCC3)cc2)c2ccc(-c3ccc(C(F)(F)F)cc3)cc12", "test": "binding, competition with immobilised ligand", "conditions": "1 µM", "remaining binding [%]": 100}
{"Compound": "CN(CCCC(F)(F)F)c1nccc(-c2cnn3ncccc23)n1", "test": "binding", "conditions": "1 µM", "remaining binding [%]": 100}
